DNMT1 inh – blocks human DNA methyltransferase DNMT1; P26358; DNMT1 molecular beacon, Hinp1I cleavage, fluorescence; inhibition (reported as % activation of signal), % at 10 µM; 360,000 compounds, 0.83% hits; AID 588458; in the data active means inhibition above about 50%
Scp-1 inhibitor – Scp-1 (human) phosphatase inhibition. Q9GZU7. Recombinant Scp1, phosphopeptide, malachite green phosphate absorbance. inhibition, % at 20 µM. 340,000 compounds, 0.88% hits. AID 493091;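 active means inhibition above about 50% at 20 µM, limit read from the data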;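 further: plate controls were DMSO wells with enzyme for no effect and wells lacking enzyme for full effect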
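Incubation: 45 min enzyme reaction at room temperature / System: truncated SCP-1 phosphatase (76-261aa) / Reagent: Phospho 17-mer peptide substrate / Buffer or medium: Acidic Tris acetate buffer with magnesium and detergent / Signal: absorbance at 630 nm / Doses: one concentration, 20 µM, with 1.0% DMSO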
Rpn11 block – blocks the human proteasome subunit Rpn11; human 26S proteasome, Ub4-pepOG fluorescence polarization; 20S core pre-blocked with epoxomicin; inhibition, % at 20 µM; 360,000 compounds, 0.59% hits; AID 588493;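 active means inhibition at 20 µM, scaled to each plate's controls, above about 33%, limit read from the data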
Target sequence (O00487 whole entry, looked up): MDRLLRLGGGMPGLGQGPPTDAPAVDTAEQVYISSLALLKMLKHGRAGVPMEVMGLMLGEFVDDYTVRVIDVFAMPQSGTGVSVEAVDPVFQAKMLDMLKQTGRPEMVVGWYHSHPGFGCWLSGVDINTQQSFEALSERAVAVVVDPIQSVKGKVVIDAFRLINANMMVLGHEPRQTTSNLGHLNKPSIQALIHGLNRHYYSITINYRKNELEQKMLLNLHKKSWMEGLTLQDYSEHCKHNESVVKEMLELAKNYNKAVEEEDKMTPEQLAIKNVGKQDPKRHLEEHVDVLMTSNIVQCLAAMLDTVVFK
STEP block – inhibitors of human striatal-enriched phosphatase STEP | recombinant STEP, OMFP fluorogenic substrate, fluorescence | inhibition, % at 20 µM | 360,000 compounds, 0.25% hits | AID 588621;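 active means inhibition at 20 µM, scaled per plate between control wells, above about 37%, limit read from the data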;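 further: 0% = DMSO with enzyme and substrate and 100% = substrate only without enzyme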
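System: STEP phosphatase, cell-free reaction; Buffer or medium: Bis-Tris pH 6.0 buffer with DTT, detergent; Incubation: 20 min at room temperature, dark; Measured by: fluorescence, 480/540 nm.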
LMPTP block – blocks human LMPTP phosphatase; P24666; 360,000 compounds, 0.22% hits; inhibition, % at 20 µM; recombinant LMPTP-A, OMFP fluorogenic substrate, fluorescence intensity; AID 651560;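 active means compounds that cut the enzyme signal by at least half of the control window in the single-dose screen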;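 further: plate controls were DMSO wells with enzyme plus substrate for no effect and substrate without enzyme for full effect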
Target sequence (P24666 whole entry, looked up): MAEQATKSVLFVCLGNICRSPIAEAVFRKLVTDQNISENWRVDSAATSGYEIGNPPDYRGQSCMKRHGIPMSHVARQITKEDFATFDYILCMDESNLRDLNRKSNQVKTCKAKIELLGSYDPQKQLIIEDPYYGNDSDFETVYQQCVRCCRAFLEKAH
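Assay system: LMPTP-A phosphatase enzyme | Input: 0.625 nM enzyme | Also added: Fluorogenic phosphatase substrate OMFP at 400 µM final | Compound dosing: One test concentration per compound, 20 µM, with 3% DMSO overall | Schedule: 50 min enzyme reaction at room temperature, protected from light | Signal: Fluorescence intensity | Benchmarks: no-enzyme and uninhibited controls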
SUMO1-SIM PPI – modulators of human SUMO1-mediated protein-protein interactions | P63165 | SUMO1 binding to a labelled peptide, TR-FRET, 1 h | inhibition, % at 20 µM | 360,000 compounds, 0.33% hits; in the data active means inhibition above about 37%
Scp-1 conf – Scp-1 (human) inhibition, single-dose confirmed. shares compounds with Scp-1 inhibitor. recombinant SCP-1 catalytic domain, phosphate release, malachite green absorbance. inhibition, % at 20 µM. 2,500 compounds, 61% hits;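 further: plate controls were DMSO with enzyme for no effect and buffer wells lacking enzyme for full effect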
Scp-1 MG ctr – interferes with malachite green readout, flagging false Scp-1 hits; shares compounds with Scp-1 inhibitor; Colorimetric interference counterscreen, malachite green absorbance 630 nm; apparent inhibition (interference), % at 20 µM; 2,500 tested, under 10 active;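 further: compounds added after enzyme reaction finished so only phosphate colour detection is probed; plate controls were DMSO wells with completed Scp-1 reaction for no effect and substrate wells lacking enzyme for full effect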
Scp-1 Tm shift – validation of human Scp-1 inhibitors by thermal shift binding; thermal shift relative to vanadate control, % at 40 µM; Recombinant SCP1, Sypro Orange thermal shift Tm; shares compounds with Scp-1 inhibitor; 1,500 compounds, 25% hits;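 active means substances whose mean melting-temperature shift, as a percentage of the reference inhibitor's shift, reaches about 5.3%, limit read from the data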;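 further: 0% = Tm of DMSO wells and 100% = Tm with sodium orthovanadate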
* = called active by the depositor. Only some compounds are listed: those with a hit (about 2.3% of all), similar ones and a draw of the others.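 How the source made its calls, unless noted: active means inhibition of at least 30% at 20 µM; inactive means the rest.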

How did CN(CC(=O)Nc1c(Cl)cccc1Cl)C(=O)CCc1nc2sc3c(c2c(=O)[nH]1)CCCC3 do in these assays?
DNMT1 inh: 17; Scp-1 inhibitor: 21; Rpn11 block: 26; STEP block: 4; LMPTP block: 3; SUMO1-SIM PPI: 11

What do the screens show for `CCOc1ccccc1NC(=O)CSc1nc(N)c(C#N)cc1C#N`?
DNMT1 inh: 1; Scp-1 inhibitor: -2; Rpn11 block: 14; STEP block: 2; LMPTP block: 0; SUMO1-SIM PPI: -3

What do the screens show for `CCCCNCCS(=O)(=O)NCc1ccc(OC)cc1`?
DNMT1 inh: 4; Scp-1 inhibitor: -2; Rpn11 block: -3; STEP block: 4; LMPTP block: -2; SUMO1-SIM PPI: 3

Results for COc1ccc(C)cc1NC(=O)CCCN1C(=O)CN(C)C1=O ?
DNMT1 inh: -8; Scp-1 inhibitor: -8; Rpn11 block: 3; STEP block: 0; LMPTP block: -2; SUMO1-SIM PPI: -1; Scp-1 conf: -14; Scp-1 MG ctr: -16

What do the screens show for `C=CC1=C(C(=O)O)N2C(=O)[C@@H](NC(=O)/C(=N\O)c3csc(N)n3)[C@H]2SC1` (stereo in doubt)?
DNMT1 inh: 89*; Scp-1 inhibitor: 98*; Rpn11 block: 37; STEP block: 73*; LMPTP block: 79*; SUMO1-SIM PPI: 63*; Scp-1 conf: 60*; Scp-1 MG ctr: -11; Scp-1 Tm shift: 2

Results for CC(C)c1cccc(-c2ccc3c(c2)S(=O)(=O)c2cccc(C(=O)NCc4ccco4)c2C3=O)c1 ?
DNMT1 inh: 49; Scp-1 inhibitor: 68*; Rpn11 block: 7; STEP block: 2; LMPTP block: 2; SUMO1-SIM PPI: 3; Scp-1 conf: 49*; Scp-1 MG ctr: 0; Scp-1 Tm shift: 11*

How did c1ccc(CNc2nc(NCC3CC3)nc3cc(-c4ccccc4)sc23)cc1 do in these assays?
DNMT1 inh: -2; Rpn11 block: -6; STEP block: 11; LMPTP block: 5; SUMO1-SIM PPI: -5

How did CS(=O)(=O)c1ccc2nc(NC(=O)CCNC(=O)c3ccc(Cl)cc3)sc2c1 do in these assays?
DNMT1 inh: -1; Scp-1 inhibitor: -3; Rpn11 block: 2; STEP block: 0; LMPTP block: -1; SUMO1-SIM PPI: -3

Results for Cc1ccc[n+](CC(=O)Nc2cc(C(F)(F)F)ccc2N2CCOCC2)c1 ?
DNMT1 inh: 2; Scp-1 inhibitor: 55*; Rpn11 block: 5; STEP block: -4; LMPTP block: -2; SUMO1-SIM PPI: -2; Scp-1 conf: -18; Scp-1 MG ctr: -19

Results for CCN1CCN(C(=O)c2ccc(N3CC4CC(C3)c3cccc(=O)n3C4)c([N+](=O)[O-])c2)CC1 (configuration not stated) ?
DNMT1 inh: 3; Scp-1 inhibitor: -3; Rpn11 block: -6; STEP block: 1; LMPTP block: -1; SUMO1-SIM PPI: 0

How did CC1(C)CC(N2CCCC2)=CC(=[N+]2CCCC2)C1 do in these assays?
DNMT1 inh: -1; Scp-1 inhibitor: 100*; Rpn11 block: 2; STEP block: -2; LMPTP block: -1; SUMO1-SIM PPI: 2; Scp-1 conf: 92*; Scp-1 MG ctr: -11; Scp-1 Tm shift: -20

Results for COc1ccc(C(=O)OCC[N+]2(C)CCOCC2)cc1 ?
DNMT1 inh: 0; Scp-1 inhibitor: 57*; Rpn11 block: -6; STEP block: 0; LMPTP block: 0; SUMO1-SIM PPI: -1; Scp-1 conf: 10; Scp-1 MG ctr: -4
